In brackets after ≈: the same amount, converted by molar mass.
What was measured:
Assay type in all cases: functional
Pichia kudriavzevii = test: Antimicrobial activity against Candida krusei by broth microdilution method
How it was run: (§1)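 Clinical isolates from human patients, tested by broth microdilution using the AFST-EUCAST reference procedure for fermentative yeasts. The MIC was read per that reference method.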

Magnusiomyces capitatus = test: Antimicrobial activity against Dipodascus capitatus by broth microdilution method
Aspergillus = test: Antimicrobial activity against Aspergillus spp. by broth microdilution method
How it was run: (§2)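 Clinical mould isolates, tested by broth microdilution using the AFST-EUCAST reference method for filamentous fungi. For echinocandins, the endpoint was the minimum effective concentration: the lowest drug concentration giving aberrant hyphal growth, read with an inverted microscope.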

[1] = Antimicrobial activity against Hormographiella aspergillata by broth microdilution method; conditions: Coprinopsis cinerea
How it was run: (§3)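 Filamentous fungus clinical isolates tested by the AFST-EUCAST reference broth microdilution method for moulds. For echinocandins, the endpoint was the minimum effective concentration: the lowest drug concentration giving aberrant hyphal growth, read with an inverted microscope.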

Coprinellus domesticus = test: Antimicrobial activity against Hormographiella verticillata by broth microdilution method; how it was run: as §3
[2] = system: Cladophialophora bantiana; test: Antimicrobial activity against Cladophialophora bantiana by broth microdilution method; how it was run: as §2
Clavispora lusitaniae = test: Antimicrobial activity against Candida lusitaniae by broth microdilution method; how it was run: as §1
Paecilomyces variotii = test: Antimicrobial activity against Paecilomyces variotii by broth microdilution method; how it was run: as §3
[3] = system: Kazachstania pintolopesii; test: Antimicrobial activity against Candida pintolopesii by broth microdilution method; conditions: Arxiozyma pintolopesii; how it was run: as §1
Aureobasidium pullulans = test: Antimicrobial activity against Aureobasidium pullulans by broth microdilution method
Lecythophora hoffmannii = test: Antimicrobial activity against Lecythophora hoffmannii by broth microdilution method; conditions: Coniochaeta hoffmannii; how it was run: as §3
Candida orthopsilosis = test: Antimicrobial activity against Candida orthopsilosis by broth microdilution method; conditions: Lodderomyces orthopsilosis; how it was run: as §1
Debaryomyces hansenii = test: Antimicrobial activity against Candida famata by broth microdilution method; how it was run: as §1
Lomentospora prolificans = test: Antimicrobial activity against Scedosporium prolificans by broth microdilution method; how it was run: as §3
Yarrowia lipolytica = test: Antimicrobial activity against Yarrowia lipolytica by broth microdilution method
Aspergillus terreus = test: Antimicrobial activity against Aspergillus terreus by broth microdilution method; how it was run: as §2
Fusarium solani = test: Antimicrobial activity against Fusarium solani by broth microdilution method; how it was run: as §3
Mucor = test: Antimicrobial activity against Mucor spp.by broth microdilution method; how it was run: as §3
[4] = system: Cunninghamella bertholletiae; test: Antimicrobial activity against Cunninghamella bertholletiae by broth microdilution method; how it was run: as §2
[Candida] intermedia = Antimicrobial activity against Candida intermedia by broth microdilution method; conditions: Sungouiella intermedia; how it was run: as §1
Aspergillus flavus = test: Antimicrobial activity against Aspergillus flavus by broth microdilution method; how it was run: as §2
Naganishia albida = test: Antimicrobial activity against Cryptococcus albidus by broth microdilution method
How it was run: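 Clinical isolates of nonfermentative yeasts, tested by broth microdilution following EUCAST recommendations. The only change from that method was a minor modification to improve growth.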

Neurospora sitophila = test: Antimicrobial activity against Chrysonilia sitophila by broth microdilution method; how it was run: as §2
Beauveria bassiana = test: Antimicrobial activity against Beauveria bassiana by broth microdilution method; how it was run: as §2
Kluyveromyces marxianus = test: Antimicrobial activity against Candida kefyr by broth microdilution method; how it was run: as §1
Lichtheimia corymbifera = test: Antimicrobial activity against Mycocladus corymbiferus by broth microdilution method; how it was run: as §3
Candida albicans = test: Antimicrobial activity against Candida albicans by broth microdilution method; how it was run: as §1
Fennellia nivea = test: Antimicrobial activity against Aspergillus niveus by broth microdilution method; how it was run: as §2
Nakaseomyces glabratus = test: Antimicrobial activity against Candida glabrata by broth microdilution method; how it was run: as §1
Wickerhamomyces anomalus = test: Antimicrobial activity against Candida pelliculosa by broth microdilution method; conditions: Hansenula anomala; how it was run: as §1
Hortaea werneckii = test: Antimicrobial activity against Hortaea werneckii by broth microdilution method
Candida tropicalis = test: Antimicrobial activity against Candida tropicalis by broth microdilution method; how it was run: as §1
Cladosporium = test: Antimicrobial activity against Cladosporium spp. by broth microdilution method; how it was run: as §2
Rhizopus arrhizus = test: Antimicrobial activity against Rhizopus oryzae by broth microdilution method; how it was run: as §3
[Candida] inconspicua = Antimicrobial activity against Candida inconspicua by broth microdilution method; conditions: Pichia inconspicua; how it was run: as §1
Fusarium equiseti = test: Antimicrobial activity against Fusarium equiseti by broth microdilution method; how it was run: as §2
Rhodotorula glutinis = test: Antimicrobial activity against Rhodotorula glutinis by broth microdilution method
How it was run: (§4)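 Nonfermentative yeast clinical isolates (Rhodotorula, Trichosporon) tested by broth microdilution. The EUCAST yeast recommendations were followed strictly, with one minor modification to improve growth. MIC was read as the endpoint.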

Scedosporium apiospermum = test: Antimicrobial activity against Scedosporium apiospermum by broth microdilution method; how it was run: as §3
Candida parapsilosis = test: Antimicrobial activity against Candida parapsilosis by broth microdilution method; conditions: Lodderomyces parapsilosis; how it was run: as §1
Fusarium proliferatum = test: Antimicrobial activity against Fusarium proliferatum by broth microdilution method; how it was run: as §2
Trichosporon asahii = test: Antimicrobial activity against Trichosporon asahii by broth microdilution method; how it was run: as §4

## CCC(C)n1ncn(-c2ccc(N3CCN(c4ccc(OCC5COC(Cn6cncn6)(c6ccc(Cl)cc6Cl)O5)cc4)CC3)cc2)c1=O (configuration not stated) [ITRACONAZOLE]
Pichia kudriavzevii
  MIC50: 0.25 µg/mL (≈ 0.354 µM)
  MIC90: 0.25 µg/mL (≈ 0.354 µM)
Magnusiomyces capitatus
  MIC50: 0.25 µg/mL (≈ 0.354 µM)
  MIC90: 0.5 µg/mL (≈ 0.709 µM)
Aspergillus
  MIC50: 0.5 µg/mL (≈ 0.709 µM)
  MIC90: > 8 µg/mL
[1]
  MIC50: > 8 µg/mL
  MIC90: > 8 µg/mL
Coprinellus domesticus
  MIC50: > 8 µg/mL
  MIC90: > 8 µg/mL
[2]
  MIC50: 0.12 µg/mL (≈ 0.17 µM)
  MIC90: > 8 µg/mL
Clavispora lusitaniae
  MIC50: 0.02 µg/mL (≈ 0.0283 µM)
  MIC90: 0.03 µg/mL (≈ 0.0425 µM)
Paecilomyces variotii
  MIC50: 0.06 µg/mL (≈ 0.085 µM)
  MIC90: 0.25 µg/mL (≈ 0.354 µM)
[3]
  MIC50: 0.12 µg/mL (≈ 0.17 µM)
  MIC90: > 8 µg/mL
Aureobasidium pullulans
  MIC50: 0.12 µg/mL (≈ 0.17 µM)
  MIC90: > 8 µg/mL
Lecythophora hoffmannii
  MIC50: 0.12 µg/mL (≈ 0.17 µM)
  MIC90: > 8 µg/mL
Candida orthopsilosis
  MIC50: 0.12 µg/mL (≈ 0.17 µM)
  MIC90: > 8 µg/mL
Debaryomyces hansenii
  MIC50: 0.12 µg/mL (≈ 0.17 µM)
  MIC90: > 8 µg/mL
Lomentospora prolificans
  MIC50: > 8 µg/mL
  MIC90: > 8 µg/mL
Yarrowia lipolytica
  MIC50: 0.5 µg/mL (≈ 0.709 µM)
  MIC90: > 8 µg/mL
Aspergillus terreus
  MIC50: 0.25 µg/mL (≈ 0.354 µM)
  MIC90: 0.5 µg/mL (≈ 0.709 µM)
Fusarium solani
  MIC50: > 8 µg/mL
  MIC90: > 8 µg/mL
Mucor
  MIC50: > 8 µg/mL
  MIC90: > 8 µg/mL
[4]
  MIC50: > 8 µg/mL
  MIC90: > 8 µg/mL
[Candida] intermedia
  MIC50: 0.12 µg/mL (≈ 0.17 µM)
  MIC90: > 8 µg/mL
Aspergillus flavus
  MIC50: 0.25 µg/mL (≈ 0.354 µM)
  MIC90: 0.5 µg/mL (≈ 0.709 µM)
Naganishia albida
  MIC50: 0.5 µg/mL (≈ 0.709 µM)
  MIC90: > 8 µg/mL
Neurospora sitophila
  MIC50: > 8 µg/mL
  MIC90: > 8 µg/mL
Beauveria bassiana
  MIC50: > 8 µg/mL
  MIC90: > 8 µg/mL
Kluyveromyces marxianus
  MIC50: 0.02 µg/mL (≈ 0.0283 µM)
  MIC90: 0.06 µg/mL (≈ 0.085 µM)
Lichtheimia corymbifera
  MIC50: 1 µg/mL (≈ 1.42 µM)
  MIC90: > 8 µg/mL
Candida albicans
  MIC50: 0.02 µg/mL (≈ 0.0283 µM)
  MIC90: 0.03 µg/mL (≈ 0.0425 µM)
Fennellia nivea
  MIC50: 0.5 µg/mL (≈ 0.709 µM)
  MIC90: > 8 µg/mL
Nakaseomyces glabratus
  MIC50: 0.25 µg/mL (≈ 0.354 µM)
  MIC90: 1 µg/mL (≈ 1.42 µM)
Wickerhamomyces anomalus
  MIC50: 0.12 µg/mL (≈ 0.17 µM)
  MIC90: > 8 µg/mL
Hortaea werneckii
  MIC50: 0.12 µg/mL (≈ 0.17 µM)
  MIC90: > 8 µg/mL
Candida tropicalis
  MIC50: 0.02 µg/mL (≈ 0.0283 µM)
  MIC90: 0.06 µg/mL (≈ 0.085 µM)
Cladosporium
  MIC50: 0.12 µg/mL (≈ 0.17 µM)
  MIC90: > 8 µg/mL
Rhizopus arrhizus
  MIC50: 4 µg/mL (≈ 5.67 µM)
  MIC90: > 8 µg/mL
[Candida] inconspicua
  MIC50: 0.12 µg/mL (≈ 0.17 µM)
  MIC90: > 8 µg/mL
Fusarium equiseti
  MIC50: > 8 µg/mL
  MIC90: > 8 µg/mL
Rhodotorula glutinis
  MIC50: 0.5 µg/mL (≈ 0.709 µM)
  MIC90: > 8 µg/mL
Scedosporium apiospermum
  MIC50: 1 µg/mL (≈ 1.42 µM)
  MIC90: > 8 µg/mL
Candida parapsilosis
  MIC50: 0.02 µg/mL (≈ 0.0283 µM)
  MIC90: 0.03 µg/mL (≈ 0.0425 µM)
Fusarium proliferatum
  MIC50: > 8 µg/mL
  MIC90: > 8 µg/mL
Trichosporon asahii
  MIC50: 0.5 µg/mL (≈ 0.709 µM)
  MIC90: > 8 µg/mL

— ChEMBL document CHEMBL1649165, “Activity profile in vitro of micafungin against Spanish clinical isolates of common and emerging species of yeasts and molds” (2009)
